Assay results from ChEMBL document CHEMBL1132230, “1-(1,2,5-Thiadiazol-4-yl)-4-azatricyclo[2.2.1.0(2,6)]heptanes as new potent muscarinic M1 agonists: structure-activity relationship for 3-aryl-2-propyn-1-yloxy and 3-aryl-2-propyn-1-ylthio derivatives” (J Med Chem, 1999).

Experiments:
[1] = target: T1, Muscarinic acetylcholine receptor M2 (Homo sapiens) (UniProt P08172); assay: Inhibition of forskolin induced c-AMP formation in CHO-M2 cells expressing human M2 receptor.; type: functional, cell-based
T1 sequence (whole entry): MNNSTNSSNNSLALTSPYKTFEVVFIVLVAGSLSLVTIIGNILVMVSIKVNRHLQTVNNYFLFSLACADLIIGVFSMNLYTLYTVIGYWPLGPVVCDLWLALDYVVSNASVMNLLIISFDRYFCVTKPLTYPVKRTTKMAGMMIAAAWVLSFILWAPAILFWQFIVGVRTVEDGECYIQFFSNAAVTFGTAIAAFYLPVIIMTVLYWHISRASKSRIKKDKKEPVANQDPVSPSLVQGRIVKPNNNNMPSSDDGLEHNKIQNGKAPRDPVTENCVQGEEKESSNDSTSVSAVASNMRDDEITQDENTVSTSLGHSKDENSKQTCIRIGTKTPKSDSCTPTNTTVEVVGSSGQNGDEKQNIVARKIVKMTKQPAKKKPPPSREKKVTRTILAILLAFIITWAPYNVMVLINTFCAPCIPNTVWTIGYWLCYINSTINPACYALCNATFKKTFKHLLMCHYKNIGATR
In short: (§1)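 CHO cells transfected with human M2 receptor plasmid and cultured with atropine and methotrexate; atropine withdrawn overnight. Cells detached with PBS/1 mM EDTA, then preincubated 30 min at 0 °C in DMEM/20 mM HEPES pH 7.4 with 0.5 mM IBMX. Compound added and 10 μM forskolin (final) started a 10 min, 37 °C incubation, stopped with ice-cold ethanol. cAMP measured by radioimmunoassay.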

[2] = Ratio of EC50(CHO-M2) and EC50(A9L-M1); type: functional
In short: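 Ratio of EC50 for inhibition of forskolin-stimulated cAMP in human-M2 CHO cells to EC50 for PI hydrolysis in A9L-M1 cells, both measured in this work.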

[3] = target: T2, Muscarinic acetylcholine receptor M2 (Rattus norvegicus, UniProt P10980); assay: Inhibition of [3H]- Oxo-M binding at Muscarinic acetylcholine receptor M2 in rat brain membranes.; type: cell membranes
T2 sequence (P10980 whole entry): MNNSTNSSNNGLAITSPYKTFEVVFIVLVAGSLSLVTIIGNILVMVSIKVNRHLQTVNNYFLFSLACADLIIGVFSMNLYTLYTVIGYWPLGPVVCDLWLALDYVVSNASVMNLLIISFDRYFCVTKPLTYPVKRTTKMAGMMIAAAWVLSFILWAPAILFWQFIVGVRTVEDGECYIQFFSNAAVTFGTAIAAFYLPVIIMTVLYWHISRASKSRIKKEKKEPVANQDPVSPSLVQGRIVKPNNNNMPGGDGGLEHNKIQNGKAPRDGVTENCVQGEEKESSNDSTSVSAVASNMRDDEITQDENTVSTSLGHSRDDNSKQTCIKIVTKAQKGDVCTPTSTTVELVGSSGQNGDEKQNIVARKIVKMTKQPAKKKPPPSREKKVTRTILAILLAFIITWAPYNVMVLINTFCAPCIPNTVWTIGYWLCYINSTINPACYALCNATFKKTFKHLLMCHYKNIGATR
In short: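 Rat cortex homogenized in 20 mM HEPES pH 7.4 and centrifuged at 40000g. Membranes incubated 60 min at room temperature with 1 nM (final) [³H]oxotremorine-M and compound. Separated on PEI-soaked GF/C filters and counted by scintillation. Nonspecific binding defined with 10 μM arecoline. Value reported as IC50.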

[4] = target: T2, Muscarinic acetylcholine receptor M2; assay: In vitro Muscarinic acetylcholine receptor M2 binding was evaluated in rat brain membranes by using [3H]- Oxo-M; type: cell membranes
In short: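 Rat cortex homogenized in 20 mM Hepes pH 7.4 and spun 10 min at 40000g; pellet resuspended and incubated with [3H]oxotremorine-M (1 nM final) plus test drug for 60 min at room temperature. Bound and free separated by vacuum filtration on PEI-presoaked GF/C filters, then scintillation counting.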

[5] = target: T1, Muscarinic acetylcholine receptor M2 (Homo sapiens); assay: Compound was tested for its potency towards Muscarinic acetylcholine receptor M2 by inhibiting forskolin induced c-AMP formation in CHO-M2 cells expressing human Muscarinic acetylcholine receptor M2 receptor; type: functional, cell-based; in short: as §1
[6] = target: T3, Muscarinic acetylcholine receptor M1 (Homo sapiens, UniProt P11229); assay: Stimulation of phosphoinositol hydrolysis in the mouse fibroblast cell line A9L-M1 expressing Muscarinic acetylcholine receptor M1.; type: functional, cell-based
T3 sequence (P11229 whole entry): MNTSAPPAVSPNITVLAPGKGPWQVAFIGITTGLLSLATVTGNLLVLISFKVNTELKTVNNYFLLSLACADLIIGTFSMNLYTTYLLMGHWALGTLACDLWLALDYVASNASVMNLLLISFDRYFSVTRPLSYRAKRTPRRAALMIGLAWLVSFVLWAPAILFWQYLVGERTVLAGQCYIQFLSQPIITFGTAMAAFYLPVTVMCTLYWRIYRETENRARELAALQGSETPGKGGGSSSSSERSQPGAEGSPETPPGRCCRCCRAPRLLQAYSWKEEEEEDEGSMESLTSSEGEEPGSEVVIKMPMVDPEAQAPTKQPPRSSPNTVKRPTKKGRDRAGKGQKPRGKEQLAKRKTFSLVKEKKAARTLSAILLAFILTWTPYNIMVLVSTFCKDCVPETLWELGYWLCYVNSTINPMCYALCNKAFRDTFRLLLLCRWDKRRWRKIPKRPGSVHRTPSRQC

[7] = target: T4, Muscarinic acetylcholine receptor M2 (Homo sapiens, UniProt P08172); assay: Compound was tested for its potency at M-2 receptor by inhibiting forskolin induced c-AMP formation in CHO-M2 cells human M2 receptor; type: functional, cell-based; in short: as §1
T4 sequence (P08172 whole entry): T1 sequence (whole entry)

[8] = target: T1, Muscarinic acetylcholine receptor M2 (Homo sapiens); assay: Compound was tested for its potency at Muscarinic acetylcholine receptor M2 by inhibiting forskolin induced c-AMP formation in CHO-M2 cells expressing human M2 receptor; type: functional, cell-based
In short: (§2)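 Human M2 receptor plasmid transfected into CHO cells […], cultured in DMEM/10% FBS with 1 μM atropine and 1 μM methotrexate; atropine-free medium overnight before assay. Cells detached with PBS + 1 mM EDTA, washed into DMEM + 20 mM HEPES pH 7.4 + 0.5 mM IBMX, preincubated 30 min at 0 °C. Forskolin 10 μM final, 10 min at 37 °C; ethanol stop; cAMP by radioimmunoassay.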

[9] = target: T4, Muscarinic acetylcholine receptor M2; assay: Compound was tested for its potency towards Muscarinic acetylcholine receptor M2 by inhibiting forskolin induced c-AMP formation in CHO-M2 cells; type: functional, cell-based; in short: as §2
[10] = target: T3, Muscarinic acetylcholine receptor M1; assay: (§3) Compound was tested for its ability to stimulate phosphoinositol (PI) hydrolysis in the mouse fibroblast cell line A9L-M1 expressing Muscarinic acetylcholine receptor M1 (100 uM concentration); type: functional, cell-based
In short: (§4)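 A9L mouse fibroblasts stably expressing M1, grown to confluence in DMEM/10% FCS with 1.3 μCi/mL [³H]inositol for 48 h, detached with trypsin and resuspended in HEPES/LiCl buffer (LiCl 10 mM, pH 7.4). Cells incubated 45 min at 37 °C with compound up to 100 μM. Total [³H]inositol phosphates separated by ion exchange and counted.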

[11] = target: T5, Muscarinic acetylcholine receptor M1 (Homo sapiens) (UniProt P11229); assay: as §3; type: functional, cell-based; in short: as §4
T5 sequence (whole entry): T3 sequence (P11229 whole entry)

SMILES	Max [1]	IC50 [3]	Max [5]	EC50 [6]	EC50 [7]	Max [8]	EC50 [9]	EC50 [10]	Max [11]	Ratio [2]	IC50 [4]
CN1CCC=C(c2nsnc2OCC#Cc2ccccc2)C1	115%	14 nM	–	–	–	–	–	–	–	2	–
CCCCCCOc1nsnc1C1=CCCN(C)C1 [XANOMELINE]	–	–	82%	–	–	–	–	–	–	–	16 nM
Fc1ccc(C#CCSc2nsnc2C23CN4CC2C3C4)cc1	88%	20 nM	–	4.5 nM	83 nM	–	–	–	–	18	–
C[N+](C)(C)CCOC(N)=O	–	–	100%	–	–	–	–	–	–	–	–
C(#Cc1ccccc1)CSc1nsnc1C12CN3CC1C2C3	106%	27 nM	–	61.9 nM	853 nM	–	–	–	–	14	–
Fc1cccc(C#CCSc2nsnc2C23CN4CC2C3C4)c1	106%	26 nM	–	2.5 nM	904 nM	–	–	–	–	362	–
COc1cccc(C#CCO/N=C2\CN3CCC2C3)c1 (stereo not given)	–	–	89%	7120 nM	–	–	26700 nM	–	–	4	150 nM
Clc1ccc(C#CCSc2nsnc2C23CN4CC2C3C4)cc1	76%	242 nM	–	107 nM	80 nM	–	–	–	–	1	–

Second part, led by results:

Max [1]	IC50 [3]	Max [5]	EC50 [6]	EC50 [7]	Max [8]	EC50 [9]	EC50 [10]	Max [11]	SMILES	Ratio [2]	IC50 [4]
23%	1690 nM	–	1200 nM	–	–	–	–	–	Clc1cc(Cl)cc(C#CCOc2nsnc2C23CN4CC2C3C4)c1	–	–
109%	10 nM	–	71 nM	791 nM	–	–	–	–	Fc1ccc(C#CCOc2nsnc2C23CN4CC2C3C4)cc1	11	–
84%	788 nM	–	1810 nM	528 nM	–	–	–	–	Clc1cc(Cl)cc(C#CCSc2nsnc2C23CN4CC2C3C4)c1	0.3	–
101%	47 nM	–	10.5 nM	2280 nM	–	–	–	–	Clc1cccc(C#CCOc2nsnc2C23CN4CC2C3C4)c1	217	–
–	16 nM	–	–	–	99%	–	–	–	C(#Cc1ccccc1)COc1nsnc1C12CN3CC1C2C3	11	–
76%	92 nM	–	110 nM	1480 nM	–	–	–	–	Fc1cc(Cl)cc(C#CCOc2nsnc2C23CN4CC2C3C4)c1	13	–
96%	49 nM	–	9 nM	673 nM	–	–	–	–	Clc1cccc(C#CCSc2nsnc2C23CN4CC2C3C4)c1	74	–
79%	28 nM	–	7.6 nM	1660 nM	–	–	–	–	Fc1cc(F)cc(C#CCSc2nsnc2C23CN4CC2C3C4)c1	218	–
90%	142 nM	–	46 nM	763 nM	–	–	–	–	Fc1cc(Cl)cc(C#CCSc2nsnc2C23CN4CC2C3C4)c1	17	–
–	21 nM	–	–	683 nM	–	–	4.9 nM	91%	Fc1cccc(C#CCOc2nsnc2C23CN4CC2C3C4)c1	139	–
68%	30 nM	–	20.2 nM	2690 nM	–	–	–	–	Fc1cc(F)cc(C#CCOc2nsnc2C23CN4CC2C3C4)c1	133	–
102%	63 nM	–	–	1210 nM	–	–	–	–	Clc1ccc(C#CCOc2nsnc2C23CN4CC2C3C4)cc1	–	–
